From paper PMC7442746 (ACS chemical biology, 2020)

What was measured:
[1] = target: T1, recombinant human HDAC10 (TwinStrep-HDAC10 fusion protein) (Homo sapiens, UniProt Q969S8); experiment: Differential scanning fluorimetry; type: binding; settings: protein 3 μM, inhibitor 6 μM; for melting temperature (Tm) of TwinStrep-HDAC10 with inhibitor: Tm 65.90 °C with 0.6% DMSO, n = 2
T1 sequence (Q969S8 1-669): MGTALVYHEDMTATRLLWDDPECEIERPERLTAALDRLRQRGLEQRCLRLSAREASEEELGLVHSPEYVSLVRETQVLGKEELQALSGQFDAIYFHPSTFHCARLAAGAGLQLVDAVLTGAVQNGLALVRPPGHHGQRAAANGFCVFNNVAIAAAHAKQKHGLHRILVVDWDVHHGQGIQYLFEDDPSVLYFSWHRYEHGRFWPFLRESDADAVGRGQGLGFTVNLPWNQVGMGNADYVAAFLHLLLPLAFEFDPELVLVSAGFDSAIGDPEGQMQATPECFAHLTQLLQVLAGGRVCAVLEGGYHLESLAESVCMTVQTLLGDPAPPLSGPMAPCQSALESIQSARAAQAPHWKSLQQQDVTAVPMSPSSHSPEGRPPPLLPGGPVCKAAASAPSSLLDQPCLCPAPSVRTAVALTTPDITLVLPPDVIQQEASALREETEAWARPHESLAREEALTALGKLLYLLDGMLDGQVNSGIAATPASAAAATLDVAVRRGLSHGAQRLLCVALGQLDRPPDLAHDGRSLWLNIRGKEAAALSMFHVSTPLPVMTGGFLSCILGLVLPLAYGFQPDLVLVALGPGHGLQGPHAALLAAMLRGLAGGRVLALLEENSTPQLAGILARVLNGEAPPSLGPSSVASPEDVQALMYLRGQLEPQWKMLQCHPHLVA
Procedure, shortened: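 Nano-DSF on recombinant human HDAC10 with an N-terminal TwinStrep tag. Protein at 3 μM and test compound at 6 μM (protein:inhibitor 1:2). Controls were protein alone and protein with DMSO, each run once. Compound runs were done twice and Tm reported as the mean of the two. Thermal shift was taken as the Tm change from the DMSO control.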

HDAC10 over HDAC6 = settings: cited from earlier work
human HDAC10 = settings: oxa analogue weaker than Tubastatin A; cited from earlier work

Structure (SMILES)	melting temperature (Tm) of TwinStrep-HDAC10 with inhibitor [1] [°C]	selectivity for inhibition of HDAC10 compared to HDAC6 (HDAC10 over HDAC6) [fold]	thermal shift ([1]; relative to DMSO control) [°C]	difference in HDAC10 binding affinity between Tubastatin A and its oxa analogue (human HDAC10) [fold]
CN1CCc2c(c3ccccc3n2Cc2ccc(C(=O)NO)cc2)C1 [Tubastatin A, reference compound]	72.94 ± 0.08	~8		
O=C(NO)c1ccc(Cn2c3c(c4ccccc42)COCC3)cc1 [oxa-Tubastatin A]	67.27 ± 0.01		1.37	52
